CendR NRP1 mod = NRP-1/CendR interaction modulation; FAM-RPARPAR peptide binding to NRP-1, fluorescence polarization; inhibition, % at 25 µM; 0.85% of 360,000 active; AID 602438;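 active = inhibition or corrected inhibition above about 18%, plus a signal ratio from 0.5 to 1.5, limit read from the data, passing the limit was not always enough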
SENP6 block = inhibitors of human SENP6 protease; inhibition, % at 10 µM; Recombinant SENP6 catalytic domain, aminoluciferin luminescence; Q9GZR1; 1.8% of 330,000 active;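 active = inhibition above about 50% at the single tested dose, limit read from the data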
SENP8 block-1 = inhibitors of human SENP8 protease; purified SENP8, Z-RLRGG-aminoluciferin cleavage, luminescence; AID 2540; inhibition, % at 10 µM; 1.2% of 330,000 active; Q96LD8; in the data active = inhibition above about 50%
Target sequence (Q96LD8 whole entry, looked up): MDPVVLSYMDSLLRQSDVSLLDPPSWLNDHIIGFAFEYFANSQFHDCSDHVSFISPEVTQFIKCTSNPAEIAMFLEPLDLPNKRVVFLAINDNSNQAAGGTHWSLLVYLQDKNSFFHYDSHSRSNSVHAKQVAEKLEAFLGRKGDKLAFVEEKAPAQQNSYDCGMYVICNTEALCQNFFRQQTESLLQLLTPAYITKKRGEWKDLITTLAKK
SENP1 inh = blocks the human SENP1 SUMO protease catalytic domain | Q9P0U3 | recombinant SENP1 catalytic domain, CyPet-SUMO1-YPet FRET cleavage | inhibition, % at 10 µM | 0.21% of 360,000 active | AID 624204;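 active = inhibition at least 30% at 10 µM, raw YFP signal under a set limit, fluorescence ratio 0.5 to 1.5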
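System: Recombinant human SENP1 catalytic domain, His6-tagged | Incubation: Enzyme reaction for 50 min at room temperature, dark | Medium: Tris pH 8 with BME, BSA, NP40 and catalase | Also added: 25 nM SUMO1 FRET substrate | Compound: 10 µM single point, 0.5% DMSO | Measured by: FRET fluorescence in CFP and YFP emission channels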
SENP7 inh = SENP7 protease inhibition. inhibition, % at 5 µM. Q9BQF6. recombinant SENP7, Z-RLRGG-aminoluciferin luminescence, 40 min. 1.5% of 330,000 active;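 active = inhibition above about 50% at the single test dose, limit read from the data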
Target sequence (Q9BQF6 706-1050 limits assumed): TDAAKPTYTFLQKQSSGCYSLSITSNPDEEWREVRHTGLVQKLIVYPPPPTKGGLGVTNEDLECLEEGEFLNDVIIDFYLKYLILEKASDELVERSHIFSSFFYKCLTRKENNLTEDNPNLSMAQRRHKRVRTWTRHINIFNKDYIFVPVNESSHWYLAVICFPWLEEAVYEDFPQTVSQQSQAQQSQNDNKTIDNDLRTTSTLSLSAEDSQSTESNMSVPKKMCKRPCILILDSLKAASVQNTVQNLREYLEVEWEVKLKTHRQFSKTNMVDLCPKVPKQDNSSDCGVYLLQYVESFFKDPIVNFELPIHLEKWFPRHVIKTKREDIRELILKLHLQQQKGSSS
SENP8 block-2 = SENP8 (human) protease inhibition; 0.64% of 360,000 active; inhibition, % at 20 µM; recombinant SENP8, Nedd8 substrate fluorescence; AID 602440; Q96LD8; in the data active = inhibition mostly above about 40%, no sharp cut-off; inactive = mostly below about 27%
Large screens that a line does not name were inactive. The list is not random: actives were taken first. Their share in the collection is about 3.3%.

CCN1CCN(C(=O)c2ccc3c(=O)n(Cc4ccccc4OC)c(=S)[nH]c3c2)CC1	none
Cc1cc(=O)oc2cc(NC(=O)c3ccccc3C(=O)O)ccc12	none
Cc1cc(C)n(CCC(=O)N/N=C/c2c(O)ccc3ccccc23)n1	CendR NRP1 mod 34
Oc1ccccc1N=Cc1ccc[nH]1	SENP8 block-2 41
CCOC(=O)CN1CC(C)(C)N(CC(=O)OCC)CC1(C)C	none (no result: SENP6 block, SENP8 block-1, SENP7 inh)
Cc1n[nH]c(C)c1S(=O)(=O)N1CCC(C(=O)O)CC1	none
O=C(CN(c1ccccc1)S(=O)(=O)c1ccc(F)cc1)NC1CCCCCC1	none
COc1ccc(S(=O)(=O)N2CCCC(C(=O)N3CCOCC3)C2)cc1C (stereo unspecified)	CendR NRP1 mod 34
C=CCc1ccc(OCCCCOc2ccc(C(=O)O)cc2)c(OC)c1	none
COCCNC(=O)C1(C)CCCN(C(=O)c2ccc(C#N)cc2)C1 (stereo unspecified)	none (no result: SENP6 block, SENP8 block-1, SENP7 inh)
COCc1cn(-c2nc3ccccc3s2)nn1	none (no result: SENP6 block, SENP8 block-1, SENP7 inh)
CC(=NN(Cc1ccccc1)c1ccccc1)c1ccccc1	CendR NRP1 mod 22 (no result: SENP6 block, SENP8 block-1, SENP7 inh)
C(=N\Nc1nncc2ccccc12)/c1ccccc1	none
Clc1ccc(C=NN2CCCCCC2)cc1Cl	none (no result: SENP6 block, SENP8 block-1, SENP7 inh)
COc1cccc(C(C)(O)c2nc(-c3ccc4c(c3)OCO4)cs2)c1 (stereo unspecified)	none (no result: SENP6 block, SENP8 block-1, SENP7 inh)
CC(C)C[C@H](NC(=O)N1c2ccccc2NC(=O)[C@@H]1C(C)C)C(=O)N[C@@H](Cc1ccccc1)C(=O)O	none
COc1cccc(/C=N/N=C(\N)c2nonc2N)c1O	SENP7 inh 78.3
COC(=O)CCC(=O)OC1(C)C(=O)C=C2C=C(C3CC3)N(C(CO)CO)C=C2C1=O (stereo unspecified)	CendR NRP1 mod 27
CN=c1sc2c(n1C)C(=O)c1ccccc1C2=O	SENP8 block-2 73.2 (no result: SENP6 block, SENP8 block-1, SENP7 inh)
CCOC(=O)N1CCN(C2=C(NS(=O)(=O)c3ccc(Br)cc3)C(=O)c3ccccc3C2=O)CC1	SENP8 block-2 53.9 (no result: SENP6 block, SENP8 block-1, SENP7 inh)
CC(=O)c1cn(CC(=O)NCC2CCCO2)c2ccccc12 (stereo unspecified)	CendR NRP1 mod 20
CCC1NC(=O)c2cc3ccccc3cc2-n2c1nc1ccc(F)cc1c2=O (stereo unspecified)	none (no result: SENP6 block, SENP8 block-1, SENP7 inh)
O=C(Cc1ccc(Cl)cc1)NNC(=S)NC(=O)c1cccs1	CendR NRP1 mod 37.4
CCc1ccc(NC(=O)CCn2nc(C)c(S(=O)(=O)N3CCCCC3)c2C)cc1	CendR NRP1 mod 24
COc1ccc(S(=O)(=O)Nc2ccc(N3CCOCC3)cc2)cc1[N+](=O)[O-]	CendR NRP1 mod 25
Cc1ccc(NC(=O)CCS(=O)(=O)c2ccc3nc(C)sc3c2)c(C)c1	none (no result: SENP6 block, SENP8 block-1, SENP7 inh)
NC(=S)N/N=C/c1ccc(-c2cccc([N+](=O)[O-])c2)o1	none
CC1C(=O)Nc2ccc(S(=O)(=O)NCCc3ccc(Cl)cc3)cc2NC1=O (stereo unspecified)	CendR NRP1 mod 24
CC(=O)Nc1cnc(NC(=O)c2cccc(F)c2)cc1C	none
CNc1nc2cc([N+](=O)[O-])c([N+](=O)[O-])cc2nc1NC	SENP1 inh 43.2 (no result: SENP6 block, SENP8 block-1, SENP7 inh)
O=C(CCC(=O)N1CCCc2ccccc21)N1CCN(S(=O)(=O)c2ccccc2)CC1	CendR NRP1 mod 28
O=C(C1CCCCC1)N1CCc2ccccc21	none
C=CCOC(=O)Nc1nc(CCNC(=O)OCc2ccccc2)c(C(=O)OC)s1	none (no result: SENP6 block, SENP8 block-1, SENP7 inh)
COC(=O)CCC(=O)OC1(C)C(=O)C=C2C=C(C3CC3)N(CCCCO)C=C2C1=O (stereo unspecified)	CendR NRP1 mod 21
O=C(O)c1ccc(N=NNc2cccc([N+](=O)[O-])c2)cc1	SENP6 block 94.9, SENP8 block-1 95.6, SENP7 inh 98.2, SENP8 block-2 40.2
COc1ccc(C(C(=O)Nc2ccc(F)cc2)N2CCN(CC(=O)N3CCCC3)CC2)cc1 (stereo unspecified)	none (no result: SENP6 block, SENP8 block-1, SENP7 inh)
CCN(CC)CCN1CCN(c2cnc(C)cn2)CC1	CendR NRP1 mod 23 (no result: SENP6 block, SENP8 block-1, SENP7 inh)
Nc1cc2nsnc2cc1Br	CendR NRP1 mod 39.7, SENP6 block 95.5, SENP8 block-1 97.2, SENP7 inh 95.1, SENP8 block-2 92.9
Cc1ccc2c(c1)COc1c3ccc(C(=O)NCC4CC4)cc3nn1-2	none
Cc1cc(SCC(=O)N2CCN(C(=O)c3ccco3)CC2)c(C)cc1Br	CendR NRP1 mod 21.8
COc1ccc(F)cc1CSc1nnnn1-c1ccc(O)cc1	CendR NRP1 mod 23
Nc1ccccc1C(=O)NN=Cc1cccnc1	none (no result: SENP6 block, SENP8 block-1, SENP7 inh)
COc1cccc(C(c2c(C)[nH]n(-c3ccccc3)c2=O)c2c(C)[nH]n(-c3ccccc3)c2=O)c1OC	SENP8 block-2 73
COC(=O)c1ccccc1NC(=O)CSc1nc(C)cc(C)n1	CendR NRP1 mod 44.6
CCOC(=O)[C@@H]1[C@H]2COc3cc(OC)ccc3[C@H]2N2C(=O)N(c3cccc(F)c3)C(=O)[C@@]12C	CendR NRP1 mod 25.3
O=C1c2cccc(Cl)c2C(=O)c2c1cccc2N1CCCC1	SENP8 block-2 73.5
CCc1ccc(/C=C/C(=O)C2C(=O)c3ccccc3C2=O)cc1	SENP8 block-2 50.4
Cc1ccc(N2C(=O)CC(NNc3nc4ccccc4s3)C2=O)cc1 (stereo unspecified)	none
Cc1c(Br)cc(-c2nnco2)cc1Br	CendR NRP1 mod 21
C[C@@H]1CN([C@H](C)CO)C(=O)CCCn2nncc2CO[C@H]1CN(C)Cc1cccnc1	none (no result: SENP6 block, SENP8 block-1, SENP7 inh)
Cc1cc(Cl)ccc1NC(=O)c1ccc2c(c1)CCN2S(C)(=O)=O	CendR NRP1 mod 16
C1CCN(c2nc3nonc3nc2N2CCCCC2)CC1	none
O=C(COC(=O)c1ccccc1SCC(=O)N1CCCC1)Nc1ccccc1C(F)(F)F	CendR NRP1 mod 32
O=C(N/N=C/c1c[nH]c2ccccc12)c1ccccc1	none
O=C(Nc1cccc(S(=O)(=O)N2CCOCC2)c1)C1=NN(c2ccccc2)C(=O)CC1	CendR NRP1 mod 27
O=C(CN1C(=O)c2ccccc2S1(=O)=O)Nc1ncc(Cl)cc1Cl	none
Cc1cc(NS(=O)(=O)c2ccc(Nc3nc(-c4sc(NC(=O)c5ccccc5)nc4C)cs3)cc2)no1	SENP6 block 72, SENP7 inh 65 (no result: CendR NRP1 mod, SENP1 inh, SENP8 block-2)
COc1ccc(C(=O)NC2CC2)cc1OC1CCN(Cc2ccccc2)CC1	CendR NRP1 mod 22
N#Cc1nc(-c2ccco2)oc1NCc1ccc(F)cc1	CendR NRP1 mod 23.3
CCOC(=O)[C@@H]1[C@H]2COc3ccccc3[C@@H]2N2C(=O)N(c3cccc(Cl)c3)C(=O)[C@]12C	CendR NRP1 mod 27.6
